Test results taken from ChEMBL document CHEMBL1828575, “Design, synthesis and antiproliferative activities of biarylolefins based on polyhydroxylated and carbohydrate scaffolds” (Eur J Med Chem, 2011).

Key:
Assay type in all cases: functional
HCT-116 = assay: Cytotoxicity against human HCT116 cells assessed as cellular growth at 10 uM after 48 hrs by SRB assay
In short: (§1)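 NCI60 single-dose screen of cells in RPMI 1640 with 5% FBS and 2 mM L-glutamine, preincubated 24 h at 37 °C, 5% CO₂. Cells were then exposed 48 h to compound added from DMSO stock. TCA-fixed, stained with 0.4% SRB in 1% acetic acid, dye solubilised in 10 mM Tris base and read at 515 nm. Growth is given as percent of untreated control.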

LOX IMVI = assay: Cytotoxicity against human LOXIMVI cells assessed as cellular growth at 10 uM after 48 hrs by SRB assay; in short: as §1
SR = assay: Cytotoxicity against human SR cells assessed as cellular growth at 10 uM after 48 hrs by SRB assay
In short: (§2)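 NCI-60 panel lines grown in RPMI 1640 with 5% FBS and 2 mM L-glutamine. Plated at 5000–40,000 cells/well and preincubated 24 h at 37 °C, 5% CO₂, with time-zero plates fixed in TCA. Compounds, dissolved in DMSO and diluted in medium, were applied for 48 h. Cells were TCA-fixed (10% final for adherent, 16% for suspension) and stained with 0.4% SRB in 1% acetic acid. Dye was solubilised in 10 mM Tris base and read at 515 nm; growth was expressed as a percentage of untreated control.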

NCI-H23 = assay: Antitumor activity against human NCI-H23 cells after 48 hrs by SRB assay; conditions: NCI-H23, 48 h
In short: (§3)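 NCI60 panel in RPMI 1640 with 5% FBS and 2 mM L-glutamine. Cells were plated at 5000–40,000/well by doubling time, held 24 h, then time-zero plates were TCA-fixed. Five concentrations (10-fold or half-log dilutions of DMSO stocks) were applied for 48 h at 37 °C, 5% CO2. Cells were fixed with cold TCA (10% final adherent, 16% suspension) and stained with 0.4% SRB. Bound dye was dissolved in 10 mM Tris and read at 515 nm. GI50, TGI and LC50 were calculated per line.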

HOP-92 = assay: Antitumor activity against human HOP92 cells after 48 hrs by SRB assay; conditions: HOP-92, 48 h; in short: as §3
BT-549 = assay: Antitumor activity against human BT549 cells after 48 hrs by SRB assay; conditions: BT-549, 48 h
In short: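 NCI60 screen: cells grown in RPMI 1640 with 5% FBS and 2 mM L-glutamine, plated at 5000–40,000 cells/well by doubling time, preincubated 24 h at 37 °C with 5% CO2. Compounds were diluted from DMSO stocks and given for 48 h, at five concentrations for dose response. A time-zero plate was TCA-fixed. Cells were TCA-fixed, stained with 0.4% SRB and read at 515 nm, with growth expressed relative to untreated controls.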

MCF7 = assay: Antitumor activity against human MCF7 cells after 48 hrs by SRB assay; conditions: MCF7, 48 h; in short: as §3
U-251 = assay: Cytotoxicity against human U251 cells assessed as cellular growth at 10 uM after 48 hrs by SRB assay; in short: as §2
TK-10 = assay: Antitumor activity against human TK10 cells after 48 hrs by SRB assay; conditions: TK-10, 48 h
In short: (§4)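 NCI60 panel cells grown in RPMI 1640 with 5% FBS and 2 mM L-glutamine, plated at 5000–40,000 cells/well and preincubated 24 h at 37 °C, 5% CO₂. Compound was added from DMSO at five concentrations, 10-fold or 1/2 log dilutions, then incubated 48 h.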

COLO 205 = assay: Antitumor activity against human COLO205 cells after 48 hrs by SRB assay; conditions: COLO 205, 48 h; in short: as §3
KM12 = assay: Cytotoxicity against human KM12 cells assessed as cellular growth at 10 uM after 48 hrs by SRB assay; in short: as §1
A498 = assay: Antitumor activity against human A498 cells after 48 hrs by SRB assay; conditions: A498, 48 h; in short: as §3
SK-MEL-5 = assay: Antitumor activity against human SK-MEL-5 cells after 48 hrs by SRB assay; conditions: SK-MEL-5, 48 h; in short: as §4
PC-3 = assay: Antitumor activity against human PC3 cells after 48 hrs by SRB assay; conditions: PC-3, 48 h; in short: as §3
HL-60(TB) = assay: Cytotoxicity against human HL-60(TB) cells assessed as cellular growth at 10 uM after 48 hrs by SRB assay
HOP-62 = assay: Antitumor activity against human HOP62 cells after 48 hrs by SRB assay; conditions: HOP-62, 48 h; in short: as §3
786-0 [1] = assay: Antitumor activity against human 786-0 cells after 48 hrs by SRB assay; conditions: 786-0, 48 h; in short: as §3
MOLT-4 = assay: Antitumor activity against human MOLT4 cells after 48 hrs by SRB assay; conditions: MOLT-4, 48 h; in short: as §3
786-0 [2] = assay: Cytotoxicity against human 786-0 cells assessed as cellular growth at 10 uM after 48 hrs by SRB assay; in short: as §1
RPMI-8226 = assay: Antitumor activity against human RPMI8226 cells after 48 hrs by SRB assay; conditions: RPMI-8226, 48 h; in short: as §3
[3] = read-out: LC50 (the source's name)
[4] = read-out: pLC50 (the source's name) (converted)

For `COc1cc(/C(=C2\O[C@@H]([C@H]3COC(C)(C)O3)[C@H]3OC(C)(C)O[C@@H]23)c2ccc3ccccc3c2)cc(OC)c1OC`, which Activity (HCT-116) is on record?
The Activity was 58.36%.

What about the Activity (LOX IMVI) of the same molecule?
The Activity was 46.36%.

What about the Activity (SR) of the same molecule?
The Activity was 51.36%.

And the GI50 (NCI-H23; read-out: GI50)?
The GI50 was 5.43 µM.

And the CC50 (NCI-H23; [3])?
Its CC50 is greater than 100 µM.

And the TGI (NCI-H23; read-out: TGI)?
Its TGI is greater than 100 µM.

What about the GI50 (NCI-H23; read-out: pGI50 (converted)) of the same molecule?
The GI50 was 5.37 µM.

And the CC50 (NCI-H23; [4])?
Its CC50 is greater than 100 µM.

And the TGI (NCI-H23; read-out: pTGI (converted))?
The TGI was greater than 100 µM.

What about the GI50 (HOP-92) of the same molecule?
Its GI50 is 2670 nM.

What about the TGI (HOP-92) of the same molecule?
Its TGI is 13.3 µM.

And the CC50 (HOP-92; [3])?
Its CC50 is greater than 100 µM.

And the CC50 (BT-549; [3])?
Its CC50 is greater than 100 µM.

What about the GI50 (BT-549; read-out: pGI50 (converted)) of the same molecule?
The GI50 was 3.24 µM.

What about the CC50 (BT-549; [4]) of the same molecule?
The CC50 was greater than 100 µM.

What about the TGI (BT-549; read-out: pTGI (converted)) of the same molecule?
The TGI was 8.13 µM.

And the GI50 (MCF7; read-out: GI50)?
The GI50 was 3.69 µM.

What about the CC50 (MCF7; [3]) of the same molecule?
The CC50 was greater than 100 µM.

And the TGI (MCF7; read-out: TGI)?
The TGI was 14.4 µM.

What about the GI50 (MCF7; read-out: pGI50 (converted)) of the same molecule?
The GI50 was 3.63 µM.

And the CC50 (MCF7; [4])?
The CC50 was greater than 100 µM.

What about the TGI (MCF7; read-out: pTGI (converted)) of the same molecule?
The TGI was 14.5 µM.

And the Activity (U-251)?
Its Activity is 18%.

What about the GI50 (TK-10; read-out: GI50) of the same molecule?
The GI50 was 3.2 µM.

And the CC50 (TK-10; [3])?
The CC50 was greater than 100 µM.

What about the TGI (TK-10; read-out: TGI) of the same molecule?
Its TGI is 7.2 µM.

What about the GI50 (TK-10; read-out: pGI50 (converted)) of the same molecule?
The GI50 was 3.16 µM.

What about the CC50 (TK-10; [4]) of the same molecule?
Its CC50 is greater than 100 µM.

What about the TGI (TK-10; read-out: pTGI (converted)) of the same molecule?
The TGI was 7.24 µM.

What about the GI50 (COLO 205; read-out: GI50) of the same molecule?
The GI50 was 6.97 µM.

And the CC50 (COLO 205; [3])?
The CC50 was greater than 100 µM.

And the TGI (COLO 205; read-out: TGI)?
Its TGI is greater than 100 µM.

And the GI50 (COLO 205; read-out: pGI50 (converted))?
Its GI50 is 6.92 µM.

What about the CC50 (COLO 205; [4]) of the same molecule?
Its CC50 is greater than 100 µM.

What about the TGI (COLO 205; read-out: pTGI (converted)) of the same molecule?
Its TGI is greater than 100 µM.

And the Activity (KM12)?
Its Activity is 33.42%.

And the GI50 (A498; read-out: GI50)?
Its GI50 is 17.8 µM.

And the CC50 (A498; [3])?
The CC50 was greater than 100 µM.

And the TGI (A498; read-out: TGI)?
The TGI was 74.6 µM.

And the GI50 (A498; read-out: pGI50 (converted))?
Its GI50 is 4.37 µM.

What about the CC50 (A498; [4]) of the same molecule?
The CC50 was greater than 100 µM.

And the TGI (A498; read-out: pTGI (converted))?
The TGI was greater than 100 µM.

What about the GI50 (SK-MEL-5) of the same molecule?
The GI50 was 4.07 µM.

What about the LC50 (SK-MEL-5) of the same molecule?
Its LC50 is 51.4 µM.

And the TGI (SK-MEL-5)?
The TGI was 15.4 µM.

What about the GI50 (PC-3; read-out: GI50) of the same molecule?
The GI50 was 5.71 µM.

And the CC50 (PC-3; [3])?
The CC50 was greater than 100 µM.

And the TGI (PC-3; read-out: TGI)?
Its TGI is greater than 100 µM.

What about the GI50 (PC-3; read-out: pGI50 (converted)) of the same molecule?
Its GI50 is 5.75 µM.

What about the CC50 (PC-3; [4]) of the same molecule?
The CC50 was greater than 100 µM.

And the TGI (PC-3; read-out: pTGI)?
The TGI was greater than 100 µM.

What about the Activity (HL-60(TB)) of the same molecule?
Its Activity is 59.17%.

And the GI50 (HOP-62)?
The GI50 was 9.78 µM.

What about the TGI (HOP-62) of the same molecule?
The TGI was 31.4 µM.

What about the CC50 (HOP-62; [3]) of the same molecule?
Its CC50 is 99.8 µM.

What about the GI50 (786-0 [1]) of the same molecule?
The GI50 was 2300 nM.

What about the LC50 (786-0 [1]) of the same molecule?
The LC50 was 8.6 µM.

What about the TGI (786-0 [1]) of the same molecule?
Its TGI is 4.47 µM.

What about the LC50 (concentration killing 50% of cells) (MOLT-4) of the same molecule?
The LC50 (concentration killing 50% of cells) was greater than 100 µM.

What about the GI50 (MOLT-4; read-out: GI50) of the same molecule?
The GI50 was greater than 100 µM.

What about the TGI (MOLT-4; read-out: TGI) of the same molecule?
The TGI was greater than 100 µM.

What about the GI50 (MOLT-4; read-out: pGI50 (converted)) of the same molecule?
Its GI50 is 100 µM.

And the CC50 (MOLT-4; [4])?
Its CC50 is greater than 100 µM.

What about the TGI (MOLT-4; read-out: pTGI) of the same molecule?
The TGI was greater than 100 µM.

What about the Activity (786-0 [2]) of the same molecule?
The Activity was -1.42%.

And the LC50 (concentration killing 50% of starting cells) (RPMI-8226)?
The LC50 (concentration killing 50% of starting cells) was greater than 100 µM.

And the GI50 (RPMI-8226; read-out: GI50)?
The GI50 was 33.3 µM.

What about the TGI (RPMI-8226; read-out: TGI) of the same molecule?
The TGI was greater than 100 µM.

What about the GI50 (RPMI-8226; read-out: pGI50 (converted)) of the same molecule?
The GI50 was 33.1 µM.

What about the CC50 (RPMI-8226; [4]) of the same molecule?
The CC50 was greater than 100 µM.

What about the TGI (RPMI-8226; read-out: pTGI (converted)) of the same molecule?
The TGI was greater than 100 µM.
